# Assay outcomes from PubChem BioAssay.
# This is a sample that favours compounds with a hit; in the whole collection about 3.3% have one here.
# ABCB6 inh MLPCN: inhibitors of human ABC transporter ABCB6; K562-ABCB6 porphyrin accumulation, flow cytometry, 1 h; active compounds read low; hit rate 0.19% among 360,000; AID 602162; Q9NP58; fluorescence ratio to DMSO, % at 10 µM;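 active means fluorescence ratio to DMSO below 75%, the collection mean minus 3 SD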;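 further: signal is porphyrin accumulated inside mitochondria; 100% equals median channel fluorescence of DMSO control wells; lower ratio means ABCB6 inhibition with less porphyrin fluorescence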
# Target sequence (Q9NP58 whole entry, looked up): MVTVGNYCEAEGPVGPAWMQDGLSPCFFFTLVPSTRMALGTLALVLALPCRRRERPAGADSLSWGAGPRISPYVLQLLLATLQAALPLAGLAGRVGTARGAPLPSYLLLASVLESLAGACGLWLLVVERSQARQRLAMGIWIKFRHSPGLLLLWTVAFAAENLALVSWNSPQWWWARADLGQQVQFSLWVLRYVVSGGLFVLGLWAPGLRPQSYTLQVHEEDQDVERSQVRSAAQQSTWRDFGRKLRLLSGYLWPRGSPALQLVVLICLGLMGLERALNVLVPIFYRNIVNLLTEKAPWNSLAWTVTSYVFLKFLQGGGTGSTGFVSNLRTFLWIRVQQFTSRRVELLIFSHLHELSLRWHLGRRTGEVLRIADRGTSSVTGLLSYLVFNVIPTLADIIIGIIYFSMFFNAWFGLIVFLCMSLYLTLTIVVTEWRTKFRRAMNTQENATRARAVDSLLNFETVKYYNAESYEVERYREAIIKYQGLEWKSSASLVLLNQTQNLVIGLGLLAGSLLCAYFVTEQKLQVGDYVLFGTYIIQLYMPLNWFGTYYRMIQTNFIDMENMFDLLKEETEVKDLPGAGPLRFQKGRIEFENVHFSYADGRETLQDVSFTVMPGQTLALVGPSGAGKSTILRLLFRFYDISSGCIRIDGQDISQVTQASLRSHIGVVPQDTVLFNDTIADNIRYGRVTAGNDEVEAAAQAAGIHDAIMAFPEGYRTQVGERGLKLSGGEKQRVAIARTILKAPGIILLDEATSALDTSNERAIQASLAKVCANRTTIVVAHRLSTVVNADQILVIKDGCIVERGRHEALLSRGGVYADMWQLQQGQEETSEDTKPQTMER
# STAT3 act: increases IL-6 driven STAT3 reporter signal | AID 871 | U3A cells, IL-6 STAT3-luciferase reporter, luminescence; 100% = signal with IL-6 EC80 alone | hit rate 0.91% among 190,000 | activation (% of control), % at 5.6 µM;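 active means activation above the screen-wide mean of compound activation plus 3 SD, cut at about 130% in these data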;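 further: 0% = background luminescence of wells with medium and substrate only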
#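 Material: human STAT1-deficient U3A cells with stable STAT3-luciferase reporter / Probe or stimulus: IL-6 stimulus at 33 ng/mL final / Schedule: 1 h compound pre-exposure, 6 h IL-6 stimulation, 37 °C / Technique: luminescence / Read-out basis: percent of IL-6-only median luminescence / Control set: IL-6-only high control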
# FXN GAA850 act: activators of GAA850 frataxin (FXN) promoter | HEK293 lucGAA850 FXN promoter luciferase reporter, 24 h; percent of 10 µM SAHA response | activation, % at 6 µM | hit rate 0.56% among 360,000;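 active means activation above the average of all compounds screened plus 3 SD, cutoff fixed separately per campaign, cut at about 7.5% in these data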;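 further: 0% = DMSO wells and 100% = 10 µM SAHA wells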
# AHR activator: activates the human aryl hydrocarbon receptor; P35869; AHR-responsive luciferase reporter cells, luminescence; activation, % at 5 µM; hit rate 2.5% among 320,000; in the data active means activation above about 47%;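 further: 0% = vehicle wells and 100% = reference agonist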
# ABCB6 inh CP1: inhibitors of human ABC transporter ABCB6; shares compounds with ABCB6 inh MLPCN; K562-ABCB6 porphyrin accumulation, flow cytometry, 1 h; active compounds read low; ratio response (% of DMSO), % at 10 µM; 700 tested, under 10 active;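 active means repeat-averaged ratio response below 75% of DMSO, the collection mean minus 3 SD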;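 further: median porphyrin fluorescence at 575 nm with 488 nm excitation from mitochondria; lower ratio means less porphyrin signal so ABCB6 inhibition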
# * marks the source's active call; other numbers are inactive results; i = inactive; x = no result given.
SMILES,ABCB6 inh MLPCN,STAT3 act,FXN GAA850 act,AHR activator,ABCB6 inh CP1
COC(=O)c1ccccc1NC(=O)c1ccnn1C,97,87,2,0,x
O=C(O)CC/C(=C\c1ccc(Cl)c([N+](=O)[O-])c1)c1nc2ccccc2s1,72*,101,-1,3,101
CC1OC(c2ccccc2)OC2COC(c3ccccc3)OC12 (stereo not drawn),107,x,0,x,x
COc1ccc(C(=O)Nc2ccc(Nc3ccccc3)cc2)cc1[N+](=O)[O-],98,x,-1,-7,x
CCOC(=O)c1ccc(NC(=O)COc2ccc(CNCCO)cc2OCC)cc1,100,101,0,0,x
CC(C)(CNC(=O)c1ccc(S(=O)(=O)Nc2cccc(C(F)(F)F)c2)cc1)N1CCOCC1,72*,x,0,2,102
COc1ccccc1Cn1nnc2c(=O)[nH]c(C3CCN(C(=O)c4ccccc4Cl)CC3)nc21,99,105,1,-2,100
CCOc1cc(C(=O)N2CCN(C/C=C/c3ccccc3)CC2)cc(OCC)c1OCC,67*,107,2,1,100
COc1ccc(C(=O)c2c3ccc(C(F)(F)F)cc3[n+]([O-])n2CCCC(N)=O)cc1,98,x,-1,19,x
Cc1cccc(C(=O)OCC(=O)NCCCc2ccccc2)c1O,18*,x,4,2,100
c1ccc(-c2nnc3sc(-c4ccncc4)nn23)cc1,90,94,2,-3,x
CCCc1nc2sc3ccccc3c(=O)c2c(=O)n1Cc1ccc(OC)cc1,90,x,4,3,x
COc1ccc(N2C(=O)CSC2c2cccc(F)c2)cc1 (stereo not drawn),74*,x,0,0,97
O=C(CSc1nc2c(c(=O)[nH]1)CCCC2)Nc1ccc(Cl)cc1F,70*,101,0,4,104
CC(C(=O)N1CCCc2ccccc21)N1C(=O)c2ccccc2C1=O (stereo not drawn),99,102,0,0,x
CCOC(=O)C1=C(c2ccccc2)NC(=O)NC1c1ccc(OC)cc1OC (stereo not drawn),101,x,-1,6,x
CC(=O)Nc1cccc(-c2ccnc3c2CC(C)(C(=O)Nc2cccc(C(F)(F)F)c2)O3)c1 (stereo not drawn),103,x,-5,x,97
Cc1ccc(OCC(=O)N/N=C/c2ccccc2)c([N+](=O)[O-])c1,82,99,-1,x,x
Cc1ccc(F)c(S(=O)(=O)NC(=O)C2(C)CCN2C(=O)Cc2cccc3ccccc23)c1 (stereo not drawn),85,x,-1,x,97
COc1ccc(N2CCN(C(=O)CCCCCn3c(=S)[nH]c4ccc(N5CCOCC5)cc4c3=O)CC2)cc1,73*,x,-3,x,96
COc1ccccc1C1C(C#N)=C(N)N(N(C)C)C2=C1C(=O)CC(C)(C)C2 (stereo not drawn),51*,x,1,-2,96
C/C=C(\C)CN1CCN(c2cccc(C)c2C)CC1,24*,98,2,1,95
COc1ccc(-n2c(COc3ccccc3)nnc2SCc2ccc(C#N)cc2)cc1,51*,103,-2,8,99
Nc1ccn([C@@H]2O[C@H](CNCc3ccc(-c4cc(C(F)(F)F)ccc4Cl)o3)[C@@H](O)[C@H]2O)c(=O)n1,99,x,4,x,x
CC(C)c1cc(NCCOCCO)n2c(nc3ccccc32)c1C#N,73*,x,1,5,99
SMILES,ABCB6 inh MLPCN,STAT3 act,FXN GAA850 act,AHR activator,ABCB6 inh CP1
CCOC(=O)C(C)NC(=O)CCc1nnc2ccc(N3CCCCC3)nn12 (stereo not drawn),90,x,0,4,98
CC1CCN(C(=O)CCc2nnc3ccc(N4CCC5(CC4)OCCO5)nn23)CC1,100,x,0,-1,99
CC(=O)N1C(=O)C2(C(C#N)=C(N)Oc3c2c(C)nn3-c2ccccc2)c2ccccc21 (stereo not drawn),44*,101,-2,18,101
CCCCCN(C(=O)CCC(=O)OCc1cc(C)ccc1C)c1c(N)n(CCCC)c(=O)[nH]c1=O,99,x,0,2,100
CC1CN/C(=C\C(=O)c2ccccc2)C(=O)N1 (stereo not drawn),106,97,0,6,x
CCOC(=O)[C@@H]1[C@H]2COc3cc(OC)ccc3[C@H]2N2C(=O)N(c3cccc(F)c3)C(=O)[C@@]12C,73*,x,-1,-1,99
CCN(CC(=O)Nc1c(F)cccc1F)C(=O)c1ccc(C#N)cc1,70*,x,0,2,99
Cc1ccc(-c2ccccc2)n1-c1ccc(C(=O)O)cc1,95,105,3,-1,x
CC(C)N1CCc2c(sc(NC(=O)c3nc4ccccc4s3)c2C(N)=O)C1,116,77,-4,21,x
Cc1cc(NC(=O)c2c(F)cccc2F)n(-c2nc3ccccc3[nH]2)n1,71*,99,1,17,95
CCOC(=O)CC1COCCN1Cc1cn(C)nc1-c1ccccc1F (stereo not drawn),99,100,0,5,x
Cc1cccc(S(=O)(=O)NC(=O)C2(C)CCN2C(=O)Cc2ccc(Cl)cc2Cl)c1 (stereo not drawn),104,x,0,x,101
CC(Oc1ccc2c3c(c(=O)oc2c1)CCCC3)C(=O)NCc1cccnc1 (stereo not drawn),58*,x,1,-4,101
Cc1onc(-c2ccccc2)c1C(=O)/C=C/N(C)C,95,x,-1,-1,x
COc1ccc(S(=O)(=O)CC2(O)CCN(C(=O)C(C)(C)C)CC2)cc1,97,99,0,0,x
CCC(C)NC(=O)Cn1cnc2sc(C)cc2c1=O (stereo not drawn),91,115,3,10,x
O=C(c1ccc(NS(=O)(=O)c2ccccc2)cc1)N1CCN(c2ccccc2)CC1,87,x,-1,-1,x
O=C(CCCn1cnc([N+](=O)[O-])n1)Nc1cccc(Cl)c1Cl,72*,110,1,3,104
CCOC(=O)c1c(CSc2ccc(CC)cc2)oc2ccc(O)c(CN(C)C)c12,91,x,0,0,x
Cc1ccc(C23CC4CC(CC(C(=O)N5CCOCC5)(C4)C2)C3)cc1,97,95,1,3,x
O=c1c2c(-c3cccs3)csc2ncn1-c1ccccc1,47*,115,1,6,97
CCOc1nnnc2c1sc1nc(N3CCOCC3)c3c(c12)CCCC3,96,80,-2,-4,x
COc1ccc(C(=O)COC(=O)c2nc3nccc(C)n3n2)cc1F,100,x,1,2,x
COC(=O)C1=CNC=C(C(=O)OC)C1c1cccc2ccccc12,71*,x,-2,0,105
O=C(C1=C[C@@H](c2coc3ccccc3c2=O)C[C@@H](OCCCCO)O1)N1CCN(Cc2ccc3c(c2)OCO3)CC1,93,x,1,4,x
CC(C)(C)NC(=O)c1cccc(NC(=O)c2cccc(O)c2)c1,63*,98,1,5,101
CC1(C(=O)NS(=O)(=O)c2cccc(C#N)c2)CCN1C(=O)CCc1ccccc1 (stereo not drawn),99,x,1,x,101
COc1ccc2nc(N=NC3=C(O)CC(C)(C)CC3=O)sc2c1,98,125,-3,46,x
COc1ccc(CCNC(=O)CN2C(=O)NC3(CCOc4ccccc43)C2=O)cc1 (stereo not drawn),100,x,2,x,x
